Source: PubChem BioAssay AID624163 (Southern Research Specialized Biocontainment Screening …, 2012)
The source made the active and inactive calls.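 The calls were made as follows: active = inhibition of 30% or more at any tested concentration; inactive = the rest.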

What follows are molecules tested against Aminopeptidase N (Plasmodium falciparum (isolate 3D7)) (UniProt O96935) (assay: PFM1AAP inhibitors, dose response, biochemical, QFRET, fluorogenic H-Leu-NHMec substrate, set 3 (AID 624163)). Conditions: purified rPFM1AAP, H-Leu-NHMec fluorogenic substrate cleavage.
Sequence of Aminopeptidase N (Plasmodium falciparum (isolate 3D7)) (O96935 whole entry, looked up): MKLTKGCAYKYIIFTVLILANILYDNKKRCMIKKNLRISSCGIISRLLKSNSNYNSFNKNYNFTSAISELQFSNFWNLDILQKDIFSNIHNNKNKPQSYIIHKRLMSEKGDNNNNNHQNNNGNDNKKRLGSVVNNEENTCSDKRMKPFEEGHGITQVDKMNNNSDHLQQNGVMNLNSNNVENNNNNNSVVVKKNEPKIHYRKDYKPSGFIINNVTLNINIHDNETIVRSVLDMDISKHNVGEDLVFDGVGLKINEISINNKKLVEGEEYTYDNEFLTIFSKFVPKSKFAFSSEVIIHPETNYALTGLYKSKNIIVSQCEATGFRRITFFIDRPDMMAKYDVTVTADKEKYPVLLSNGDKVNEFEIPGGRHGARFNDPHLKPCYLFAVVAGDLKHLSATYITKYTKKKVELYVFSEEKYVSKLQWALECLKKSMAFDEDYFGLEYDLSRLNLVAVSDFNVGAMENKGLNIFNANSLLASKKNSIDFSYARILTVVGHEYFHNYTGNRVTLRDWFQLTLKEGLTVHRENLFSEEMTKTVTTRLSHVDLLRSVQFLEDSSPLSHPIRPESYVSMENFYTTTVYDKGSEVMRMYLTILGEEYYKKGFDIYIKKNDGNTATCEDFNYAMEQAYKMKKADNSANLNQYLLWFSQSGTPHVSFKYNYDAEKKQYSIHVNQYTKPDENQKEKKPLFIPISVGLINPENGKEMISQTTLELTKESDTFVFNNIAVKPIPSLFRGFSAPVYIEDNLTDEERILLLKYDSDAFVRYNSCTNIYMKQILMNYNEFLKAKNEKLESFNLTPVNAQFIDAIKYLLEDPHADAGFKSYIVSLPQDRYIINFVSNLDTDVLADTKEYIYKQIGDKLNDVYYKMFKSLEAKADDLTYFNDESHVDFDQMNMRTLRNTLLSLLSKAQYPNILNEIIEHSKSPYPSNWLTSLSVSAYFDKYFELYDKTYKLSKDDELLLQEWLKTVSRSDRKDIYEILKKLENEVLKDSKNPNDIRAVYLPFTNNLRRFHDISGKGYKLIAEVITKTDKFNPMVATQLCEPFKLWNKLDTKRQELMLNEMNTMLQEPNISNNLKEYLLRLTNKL
Summary of the method: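 test system = purified recombinant Plasmodium falciparum M1 alanyl aminopeptidase (rPfM1AAP) | quantity = enzyme 5 µg/mL | also added = fluorogenic substrate H-Leu-NHMec at 0.1 mM final | timing = 90 min reaction, room temperature | signal = fluorescence ex 370/em 460 nm | read-out basis = % inhibition and IC50 from 4-parameter fit | control set = wells without enzyme as background control | repeats = triplicate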

| SMILES | IC50 |
| --- | --- |
| O=C(NCc1ccccc1F)C1CCN(S(=O)(=O)c2ccc(Cl)s2)CC1 | 3.97 µM |
| O=C(NCc1cccc(F)c1)C1CCN(S(=O)(=O)c2sccc2Br)CC1 | 29.8 µM |
| O=C(NCc1ccccc1F)C1CCN(S(=O)(=O)c2sccc2Br)CC1 | 33.7 µM |
| O=C(NCc1ccc2c(c1)OCO2)C1CCN(S(=O)(=O)c2ccc(Br)cc2)CC1 | 7.44 µM |
| O=C(NCc1ccc(F)cc1)C1CCN(S(=O)(=O)c2sccc2Br)CC1 | 69.2 µM |
| O=C(NCc1ccc(F)cc1)C1CCN(S(=O)(=O)c2ccc(Br)cc2)CC1 | 28 µM |
| O=C(NCc1cccc(F)c1)C1CCN(S(=O)(=O)c2ccc(Br)cc2)CC1 | 11.2 µM |
| O=C(NCc1ccc(F)cc1)C1CCN(S(=O)(=O)c2ccc(Br)s2)CC1 | 3.95 µM |
| O=C(NCc1cccc(F)c1)C1CCN(S(=O)(=O)c2ccc(Br)s2)CC1 | 2.18 µM |
| O=C(NCc1ccc(F)cc1)C1CCN(S(=O)(=O)c2ccc(Cl)s2)CC1 | 6.48 µM |
| O=C(NCc1ccccc1F)C1CCN(S(=O)(=O)c2ccc(Br)cc2)CC1 | 12.7 µM |
| O=C(NCc1ccccc1F)C1CCN(S(=O)(=O)c2ccc(Br)s2)CC1 | 2.53 µM |

Now from value to molecule:

| IC50 | SMILES |
| --- | --- |
| 3.98 µM | O=C(NCc1cccc(F)c1)C1CCN(S(=O)(=O)c2ccc(Cl)s2)CC1 |
| 1.22 µM | O=C(NCc1ccc2c(c1)OCO2)C1CCN(S(=O)(=O)c2ccc(Br)s2)CC1 |
| 34.3 µM | O=C(NCc1ccc2c(c1)OCO2)C1CCN(S(=O)(=O)c2sccc2Br)CC1 |
| 2.83 µM | O=C(NCc1ccc2c(c1)OCO2)C1CCN(S(=O)(=O)c2ccc(Cl)s2)CC1 |

Same assay, conditions: purified rPFM1AAP, H-Leu-NHMec fluorogenic substrate cleavage; at 100 µM (top of the series)

| SMILES | inhibition |
| --- | --- |
| O=C(NCc1ccccc1F)C1CCN(S(=O)(=O)c2cc(Br)c(Br)s2)CC1 | inactive |
| O=C(NCc1cccc(F)c1)C1CCN(S(=O)(=O)c2cc(Br)c(Br)s2)CC1 | inactive |
| O=C(NCc1ccc(F)cc1)C1CCN(S(=O)(=O)c2cc(Br)c(Br)s2)CC1 | inactive |
| O=C(NCCc1ccc2c(c1)OCO2)C1CCN(S(=O)(=O)c2cc(Br)c(Br)s2)CC1 | inactive |
| O=C(NCCc1ccc2c(c1)OCO2)C1CCN(S(=O)(=O)c2ccc(Br)cc2)CC1 | inactive |

Continued, values first:

| inhibition | SMILES |
| --- | --- |
| inactive | O=C(Nc1ccc2c(c1)OCO2)C1CCN(S(=O)(=O)c2ccc(Br)s2)CC1 |
| inactive | O=C(Nc1ccc2c(c1)OCO2)C1CCN(S(=O)(=O)c2cc(Br)c(Br)s2)CC1 |
| inactive | O=C(NCc1ccc2c(c1)OCO2)C1CCN(S(=O)(=O)c2cc(Br)c(Br)s2)CC1 |
| inactive | O=C(NCCc1ccc2c(c1)OCO2)C1CCN(S(=O)(=O)c2ccc(Br)s2)CC1 |
| inactive | O=C(Nc1ccc2c(c1)OCO2)C1CCN(S(=O)(=O)c2sccc2Br)CC1 |
| inactive | O=C(Nc1ccc2c(c1)OCO2)C1CCN(S(=O)(=O)c2ccc(Br)cc2)CC1 |
| inactive | O=C(Nc1ccc2c(c1)OCO2)C1CCN(S(=O)(=O)c2ccc(Cl)s2)CC1 |
| inactive | O=C(NCCc1ccc2c(c1)OCO2)C1CCN(S(=O)(=O)c2sccc2Br)CC1 |
| inactive | O=C(NCCc1ccc2c(c1)OCO2)C1CCN(S(=O)(=O)c2ccc(Cl)s2)CC1 |
